Source: PubChem BioAssay (several laboratories)
Most compounds without a hit are left out; they make up all but 9.8% or so of the library.
Calpain2 inh: blocks pig calpain II enzyme activity | hit rate 0.37% among 220,000 | AID 1236 | purified calpain II, fluorogenic peptide substrate, 30 min | inhibition, % at 16 µM;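 active means inhibition above about 50%, limit read from the data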
WT yeast gro inh: growth inhibition of WT yeast, mitochondrial fusion screen. mitochondrial fusion phenotypic screen, WT strain. inhibition, % at 10 µM. hit rate 2.1% among 190,000. AID 1362; in the data active means inhibition above about 58%; tested in S. cerevisiae
L major viab: reduces viability of Leishmania major promastigotes; resazurin fluorescence viability; inhibition, % at 10 µM; hit rate 9% among 200,000; in the data active means inhibition above about 50%;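 further: promastigotes grown with compound for 44 hours at 28 °C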
PMI act: activators of human phosphomannose isomerase. purified human PMI, coupled resazurin fluorescence, 20 min; hits give high values; 1 = vehicle control, 0 substrate-free wells. activation factor at 20 µM. hit rate 0.005% among 190,000. AID 1214;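 active means activation factor of 2 or more at 20 µM, relative to plate controls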
Rad51 HR inh: Rad51 (human) homologous recombination inhibition; hRad51 DNA strand exchange, fluorescence dequenching; Q06609; hit rate 0.085% among 200,000; inhibition, % at 10 µM;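 active means inhibition above 40% at the single screening dose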;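 further: 0% = DMSO control wells and 100% = blanks with heterologous ssDNA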
Target sequence (Q06609 whole entry, looked up): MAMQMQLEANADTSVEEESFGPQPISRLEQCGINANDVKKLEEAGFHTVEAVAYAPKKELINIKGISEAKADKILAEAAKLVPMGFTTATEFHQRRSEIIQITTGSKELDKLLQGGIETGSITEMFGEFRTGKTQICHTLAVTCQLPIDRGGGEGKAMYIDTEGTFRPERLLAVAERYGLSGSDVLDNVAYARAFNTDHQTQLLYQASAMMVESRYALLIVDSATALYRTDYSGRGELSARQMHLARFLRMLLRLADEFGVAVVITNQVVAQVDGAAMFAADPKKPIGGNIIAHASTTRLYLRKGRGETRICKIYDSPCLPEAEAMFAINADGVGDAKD
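System: human Rad51 nucleoprotein filaments preassembled on unlabelled ssDNA. Reagent: labelled 47-mer dsDNA for strand exchange. Schedule: 30-min compound preincubation and 15-min exchange, both room temperature. Measured by: FRET fluorescence dequenching, excitation 485 nm, emission 520 nm. Read-out: Fluorescence-based percent inhibition, control- and blank-normalised. Benchmarks: plate controls and plate blanks.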
PMI act satM6P: PMI (human) activation, high substrate; coupled PMI enzyme assay, resazurin fluorescence, 20 min; hits give high values; 1 = untreated enzyme, 0 = substrate-free blank; activation factor at 20 µM; hit rate 0.34% among 190,000;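 active means activation factor of 2 or more at 20 µM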
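test system = human PMI in coupled enzyme assay | medium = HEPES-buffered pH 7.4 with magnesium and detergent | also added = 1.0 mM mannose-6-phosphate substrate with 0.22 mM NADP+ | compound = 20 µM single dose | times = 20 min incubation at room temperature | measured by = resorufin fluorescence (Ex 544/Em 590 nm) from resazurin via diaphorase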
Active calls of the source: *; i = inactive; . = no result shown.

SMILES	Calpain2 inh	WT yeast gro inh	L major viab	PMI act	Rad51 HR inh	PMI act satM6P
CCN(CC)c1ccc(C(=O)NNC(=O)CCl)cc1	69*	-5	17	1.5	0	1.5
CCNc1nc(CSc2ccccc2)nc2sc(C)c(C)c12	14	67*	39	0.7	-1	0.7
Cc1sc(N2C(=O)C3C4C=CC(C4)C3C2=O)c(C#N)c1C (stereo not drawn)	-10	-11	-6	0.9	8	0.9
O=C(CN1CCNCC1)Nc1ccccc1Cl	-15	19	-5	0.9	1	0.9
CC1=CC(C)(C)N2C(=O)C3(C(C#N)=C(N)OC4=C3C(=O)CCC4)c3c(C)c(C)cc1c32 (stereo not drawn)	-2	-28	14	1	-7	1
CCn1nc(C)c(/C=N/NC(=O)c2ccc3c(c2)c(C)c(C)n3Cc2ccccc2)c1C	-107	52	18	0.9	.	1
Cc1cc(NC(=O)CSc2nnc(N)s2)c([N+](=O)[O-])cc1C	-26	-16	-5	1	2	1.1
Fc1ccc(CSc2ccc3nnc(-c4ccccn4)n3n2)cc1	-20	7	96*	1	22	1
CC1=CC(C)(C)Nc2ccc(OC(=O)c3cccnc3)cc21	i	-1	101*	0.9	6	0.8
CC(=O)OCCN(Cc1ccccc1)Cc1ccc2c(c1)OCO2	1	48	-2	1	-2	1
COc1ccc2nc(SCC(=O)N3CCCCCC3)c(C#N)cc2c1	-79	0	80*	1.1	-4	0.8
COc1ccc(C(=O)NC(=S)Nc2nc(C)cc(C)n2)cc1Br	-13	.	.	.	21	.
Cc1cc(C(=O)C(C)OC(=O)C2=NNC(=O)CC2)c(C)n1-c1ccc(OC(F)F)cc1 (stereo not drawn)	-58	-17	99*	0.9	0	0.9
Cc1ccc(S(=O)(=O)N(Cc2ccc(F)cc2)Cc2ccco2)cc1	9	-8	28	0.8	-4	0.9
O=C(C[n+]1cccc(O)c1)Nc1ccc(Br)cc1	-4	0	-13	1.2	0	1.1
Cc1cc(/C=C(\C#N)c2nnc(N3CCOCC3)n2-c2ccccc2)c(C)n1-c1ccccc1	20	-7	30	1	.	1.1
CCCCn1nc2cc(C(=O)NCC3CC3)ccc2c1OCC	i	-9	-5	1.1	5	1.1
Cc1onc(-c2ccccc2)c1C(=O)N/N=C/c1cc2c(cc1Br)OCO2	-4	21	100*	0.9	-1	0.8
CCOC(=O)c1sc(Nc2nc(OC)cc(OC)n2)nc1C	-41	15	54*	0.9	.	0.9
COc1cc(CNCCN2CCOCC2)ccc1OCc1cccc(Cl)c1	-33	-4	95*	1.1	-3	1.1
O=C(Nc1nc2ccccc2n1Cc1ccccc1)c1ccco1	-3	14	73*	1	-3	1.1
O=C1C(O)=C(O)C(=O)c2ccccc21	.	.	.	.	5	.
CCCCOc1ccc(C(=O)N/C(=C\c2cccc([N+](=O)[O-])c2)C(=O)OC(C)C)cc1	51*	10	-1	0.9	.	0.9
O=C(O)C1=C[C@H](c2cccs2)C[C@H](OCc2ccc(CO)cc2)O1	14	.	.	.	-2	.
COC(=O)C1=C(C)NC(C)=C(C(=O)OC)C1c1ccc(-c2cc(Cl)ccc2Cl)o1	-47	38	7	0.9	.	1
SMILES	Calpain2 inh	WT yeast gro inh	L major viab	PMI act	Rad51 HR inh	PMI act satM6P
CCNCCNc1ccc(Cl)cc1[N+](=O)[O-]	.	.	60*	.	4	.
Cc1cccc(OC(=O)n2c(=S)oc3cc(Cl)ccc32)c1	0	3	-3	1	2	1
CC(C)(C)c1ccc(C(O)CCCN2CCC(C(O)(c3ccccc3)c3ccccc3)CC2)cc1 (stereo not drawn)	21	92*	100*	1	-6	1
CC(C)C(=O)Nc1ccc(C(=O)Nc2nnc(C(C)(C)C)s2)cc1	-2	-24	48	1	5	1
c1ccc(-c2csc(N3CCN(c4ccccn4)CC3)n2)cc1	16	63*	-3	0.9	2	0.9
CCOc1ccc(/C=C/C(O)=C2/C(=O)NC3(C)CC2c2ccccc2O3)cc1OC (stereo not drawn)	-37	2	27	1.2	15	1.1
CNC(=S)N(Cc1ccc(OC)cc1)C1CC(=O)N(c2ccc(Cl)cc2)C1=O (stereo not drawn)	30	-3	52*	1.1	.	1.1
